The list is not random: actives were taken first. Their share in the collection is about 1.7%.
M1 ag parental – counter-screen for M1 agonists: effect in parental CHO-K1 cells. Fluo-8 calcium fluorescence; scaled to maximal ATP response, vehicle zero. activation, % at 3 µM. hit rate 0.48% among 360,000. AID 602248; in the data active = activation above about 15%;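 note: untransfected CHO-K1 host cells lacking M1 receptor as counterscreen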
CHRM5 PAM – CHRM5 positive allosteric modulation; P08912; CHO-K1 hM5, Fluo-8 calcium, ACh EC20 PAM; 0% = ACh EC20, 100% = ACh EC100; activation, % at 3 µM; hit rate 0.3% among 360,000; AID 624038;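 active = activation above the run cutoff, the mean activation of all test compounds plus 3 SD, cut at about 18% in these data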
Target sequence (P08912 whole entry, looked up): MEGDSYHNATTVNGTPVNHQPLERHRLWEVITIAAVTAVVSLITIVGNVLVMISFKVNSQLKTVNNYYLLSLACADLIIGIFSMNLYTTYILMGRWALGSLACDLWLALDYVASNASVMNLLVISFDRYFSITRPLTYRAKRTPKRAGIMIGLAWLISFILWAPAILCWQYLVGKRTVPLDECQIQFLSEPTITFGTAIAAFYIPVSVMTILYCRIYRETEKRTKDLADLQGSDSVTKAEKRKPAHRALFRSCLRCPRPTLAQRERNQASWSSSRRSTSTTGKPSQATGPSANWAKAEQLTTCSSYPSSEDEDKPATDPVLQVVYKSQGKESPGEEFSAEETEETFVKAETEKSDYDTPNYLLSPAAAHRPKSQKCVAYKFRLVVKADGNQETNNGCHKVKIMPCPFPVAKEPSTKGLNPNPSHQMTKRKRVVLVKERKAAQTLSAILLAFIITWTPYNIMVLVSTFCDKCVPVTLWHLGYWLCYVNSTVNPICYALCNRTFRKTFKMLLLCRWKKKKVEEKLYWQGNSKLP
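Measured by: Fluo-8 calcium fluorescence; material: human M5 receptor in CHO-K1 cells; schedule: Post-acetylcholine fluorescence recording 140 s; benchmarks: low control EC20 acetylcholine (0%), high control EC100 acetylcholine (100%); read-out: Max/basal fluorescence ratio as % of EC20–EC100 ACh window; compound: single dose, 3 µM nominal final test concentration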
M5 ag – agonists of human muscarinic M5 receptor (CHRM5); CHO-K1 hM5 cells, Fluo-8 calcium fluorescence; 0% DMSO wells, 100% maximal acetylcholine response; P08912; hit rate 0.19% among 360,000; activation, % at 3 µM;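 active = activation above the run's mean over test compounds plus 3 SD, cut at about 23% in these data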;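 note: signal is peak over basal fluorescence ratio across the kinetic read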
CHO-K1 Ca antag – M1 antagonist counterscreen hit in parental CHO-K1 cells. hit rate 0.6% among 360,000. ATP-induced calcium, Fluo-8 fluorescence. inhibition, % at 3 µM;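 active = inhibition above a per-plate cutoff, the plate's mean sample inhibition plus 3 SD, cut at about 24% in these data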;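 note: 0% = DMSO plus EC80 ATP and 100% = DMSO alone without ATP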
M5 antag – CHRM5 antagonism in calcium assay; P08912; CHO-hM5 cells, Fluo-8 calcium fluorescence, ACh EC80; inhibition, % at 3 µM; hit rate 0.59% among 360,000;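 active = inhibition above a per-plate cutoff, the mean of that plate's test compounds plus 3 SD, cut at about 27% in these data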;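 note: 0% = acetylcholine EC80 with DMSO and 100% = DMSO without agonist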
M1 PAM parental – counter-screen for M1 PAMs: effect in parental CHO-K1 cells. AID 602247. ATP EC20, Fluo-8 calcium fluorescence; 0% at ATP EC20, 100% at ATP max. hit rate 0.02% among 360,000. activation, % at 3 µM;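 active = activation above the run cutoff, the mean activation of all test compounds plus 3 SD, cut at about 40% in these data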;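 note: peak over basal fluorescence ratio in a 140 s read after ATP addition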
Numbers without * were called inactive.

SMILES	M1 ag parental	CHRM5 PAM	M5 ag	CHO-K1 Ca antag	M5 antag	M1 PAM parental
CCOc1ccc(C(=O)Nc2cc(-c3nc4ccccc4[nH]3)ccc2Cl)cc1[N+](=O)[O-]	7	-15	3	26*	38*	-5
CN(C)CCCOC(=O)N1c2ccccc2C=Cc2ccccc21	4	-17	-6	-14	81*	19
COc1ccc(CC2S/C(=N/N=C/c3ccccc3O)NC2=O)cc1 (stereo unspecified)	0	3	0	-10	9	18
O=C(CCN1C(=O)/C(=C/c2ccccc2)SC1=S)NCCc1ccc(O)cc1	13	-12	6	14	11	-12
NC(=O)c1ccsc1NC(=O)COC(=O)COc1ccccc1[N+](=O)[O-]	15	-18	8	-2	10	5
Cc1ccc(C(=O)C2CCN(C(=S)NCCCOC(C)C)CC2)cc1	0	23*	7	4	-17	-6
Cc1onc(-c2ccccc2Cl)c1C(=O)NC1CCCCCC1	3	-7	-6	-4	12	8
CN1CCN(CC(O)COc2ccc(Cl)cc2)CC1 (stereo unspecified)	1	0	-1	-3	-1	19
Cc1cc(/C=C2\SC(=S)N(Cc3ccco3)C2=O)c(C)n1-c1ccccc1	2	22*	12	19	6	11
CC(=O)ON1C(C)(C)Cc2noc(N)c2C1(C)C	0	-2	1	-3	1	13
CCCCCCn1c(CN2CCN(CCO)CC2)nc2c1c(=O)n(C)c(=O)n2C	0	-3	-1	24*	5	-7
O=C(CCN1C(=O)/C(=C\c2ccccc2)SC1=S)N1CCCCC1	15*	-2	-1	11	6	11
O=C(C[C@@H]1C/C=C\C[C@H](NC(=O)OCC2c3ccccc3-c3ccccc32)C(=O)OC[C@@H]2CCCN2C1=O)NCCO	0	-11	1	-12	7	-8
CCOC(=O)c1c(NC(=O)COC(=O)CCOc2ccc(C)cc2)sc(C(=O)N(C)C)c1C	0	19*	0	-8	-26	-8
Cc1nc(SCC(=O)Nc2c(C)nn(C)c2C)c2cnn(-c3ccccc3)c2n1	3	-6	2	5	-2	-5
COCCOC(=O)c1c(N)n(CCCN2CCOCC2)c2nc3ccccc3nc12	0	19*	4	4	-6	-10
Cc1nc2c(s1)sc1ccccc12	0	-4	-7	24*	-2	-9
CCOCCCn1c(SCC(=O)Nc2ccc(NC(C)=O)cc2)nc2ccccc2c1=O	0	1	-6	-2	-3	12
c1ccc(C2[C@H]3CN(CC4CCCCC4)[C@H](c4ccccc4)C34CC2(c2ccccc2)C4)cc1 (stereo partly specified)	1	5	-3	-11	-6	13
N/N=C1\CCCc2c1[nH]c1ccc([N+](=O)[O-])cc21	0	0	0	-3	0	6

Bioassay records as filed in PubChem BioAssay.
